Data set [1] deals with coagulation parameters (PT, PTA, APTT, TT). Nature of the data set: Coagulation parameters. The format is in vivo, healthy Chinese subjects. The note with it: for PT / TT / APTT / PTA: mean ± SD.
A short description of data set [2]: Pharmacokinetics after a single 150 mg oral dose, fasting or postprandial. The format is in vivo, healthy Chinese subjects. In outline:
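Healthy volunteers, 50 per fasting or fed trial, in a randomized two-sequence (TRTR/RTRT), four-period, fully replicated crossover with a 7-day washout. Each dose was one 150 mg capsule with 240 mL warm boiled water, given fed after a ~950 kcal high-fat meal. 18 venous samples per period to 48 h in precooled EDTA-K2 tubes, spun 1700g 10 min 4 °C, plasma stored ≤−60 °C. Total-dabigatran range 1.000–300.0 ng/mL; parameters per subject.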

A word on the Tmax: it is the time at which the peak concentration occurs.

As to `CCCCCCOC(=O)N=C(N)c1ccc(NCc2nc3cc(C(=O)N(CCC(=O)OCC)c4ccccn4)ccc3n2C)cc1` [dabigatran etexilate], the “change of TT values after administration” value in data set [1] (both fasting and postprandial) is “increased more significantly”. In addition, the PT in data set [1] (fasting, fourth periodicity, n = 48, screening 13.01 ± 0.490) came out at 13.07 ± 0.488 s; in data set [1] (fasting, second periodicity, n = 50, screening 13.01 ± 0.490), 12.89 ± 0.475 s; in data set [1] (postprandial, fourth periodicity, n = 50, screening 12.62 ± 0.570), 12.82 ± 0.479 s; in data set [1] (postprandial, second periodicity, n = 50, screening 12.62 ± 0.570), 13.14 ± 0.504 s. Further, the TT in data set [1] (fasting, fourth periodicity, n = 48, screening 17.71 ± 0.880) was determined as 20.73 ± 2.099 s; in data set [1] (fasting, second periodicity, n = 50, screening 17.71 ± 0.880), 19.58 ± 1.976 s; in data set [1] (postprandial, fourth periodicity, n = 50, screening 17.63 ± 0.940), 21.30 ± 2.537 s; in data set [1] (postprandial, second periodicity, n = 50, screening 17.63 ± 0.940) it was 20.78 ± 2.490 s. Besides, the APTT in data set [1] (fasting, fourth periodicity, n = 48, screening 36.22 ± 3.090) turned out to be 36.61 ± 3.352 s; in data set [1] (fasting, second periodicity, n = 50, screening 36.22 ± 3.090), 36.71 ± 3.947 s; in data set [1] (postprandial, fourth periodicity, n = 50, screening 36.25 ± 2.860), 36.22 ± 2.746 s; in data set [1] (postprandial, second periodicity, n = 50, screening 36.25 ± 2.860), 36.06 ± 2.660 s. For the same compound, the PTA was found to be 101.2 ± 8.167% in data set [1] (fasting, fourth periodicity, n = 48, screening 101.7 ± 7.960); 104.4 ± 8.741% in data set [1] (fasting, second periodicity, n = 50, screening 101.7 ± 7.960); 105.5 ± 8.808% in data set [1] (postprandial, fourth periodicity, n = 50, screening 108.9 ± 10.58); 100.2 ± 8.297% in data set [1] (postprandial, second periodicity, n = 50, screening 108.9 ± 10.58).
In the case of `[H]/N=C(/N)c1ccc(NCc2nc3cc(C(=O)N(CCC(=O)O)c4ccccn4)ccc3n2C)cc1` [dabigatran], the Tmax is 4 h in data set [2] (after a high-fat meal, median, both formulations) and 2.5 h in data set [2] (human, plasma, oral, 150 mg).

The record behind these values is paper PMC11909909 (BMC Pharmacology & Toxicology, 2025).
